Hits are enriched below; roughly 2.5% of the tested compounds scored in any of these assays.
CHO parental Ca: ATP-evoked calcium signal inhibitors, parental CHO, primary screen, counter-screen for OX1R antagonist project, cell-based, fluorescence, Fluo-8 calcium dye; parental CHO-K1, ATP-induced calcium, Fluo-8 fluorescence; inhibition, % at 5.6 µM; actives 0.63% (n = 330,000); AID 463079, 2010;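 active = inhibition above that plate's mean sample inhibition plus 3 SD, cut at about 26% in these data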;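 note: 0% = ATP-challenged DMSO wells and 100% = DMSO wells without ATP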
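Assay system: parental CHO cells; Read-out basis: percent inhibition of ATP-evoked calcium rise, normalized to controls; Benchmarks: ATP and no-ATP DMSO wells; Compound dosing: single nominal dose of 5.6 µM per compound; Signal: Fluo-8 calcium dye fluorescence; Also added: ATP as calcium-mobilizing challenge; Repeats: singlicate.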
TRPN1 ag: zebrafish TRPN1 channel agonists, primary screen, cell-based, HEK293, calcium fluorescence; actives 0.18% (n = 220,000); transient receptor potential cation channel N1 (TRPN1/NompC), Danio rerio; HEK293 zebrafish TRPN1-YFP, Fluo-8 calcium fluorescence; 100% = response to 87 µM carbachol; activation, % at 3 µM;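 active = activation above its plate's cutoff, the mean activation of test wells on that plate plus 3 SD, cut at about 19% in these data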;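 note: 0% = DMSO alone and 100% = 87 µM carbachol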
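Control set: carbachol 87 µM as high control, DMSO as low control; system: HEK293 stable line with zebrafish TRPN1-YFP; read-out: % activation versus carbachol response; detection: intracellular calcium fluorescence with Fluo-8; doses: single test compound dose, 3 µM nominal, 0.3% DMSO; schedule: dye 1 h 37 °C plus 30 min RT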
OX1R antag-1: antagonists of human orexin 1 receptor (OX1R). Orexin/Hypocretin receptor type 1 (Homo sapiens), O43613. OX1R-expressing cells, FRET antagonist read-out. inhibition, % at 6.6 µM. actives 1.8% (n = 330,000). AID 485270, 2010; in the data active = inhibition mostly above about 38%, no sharp cut-off; inactive = mostly below about 40%;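 note: 0% = agonist challenge alone and 100% = reference antagonist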
Target sequence (O43613 whole entry, looked up): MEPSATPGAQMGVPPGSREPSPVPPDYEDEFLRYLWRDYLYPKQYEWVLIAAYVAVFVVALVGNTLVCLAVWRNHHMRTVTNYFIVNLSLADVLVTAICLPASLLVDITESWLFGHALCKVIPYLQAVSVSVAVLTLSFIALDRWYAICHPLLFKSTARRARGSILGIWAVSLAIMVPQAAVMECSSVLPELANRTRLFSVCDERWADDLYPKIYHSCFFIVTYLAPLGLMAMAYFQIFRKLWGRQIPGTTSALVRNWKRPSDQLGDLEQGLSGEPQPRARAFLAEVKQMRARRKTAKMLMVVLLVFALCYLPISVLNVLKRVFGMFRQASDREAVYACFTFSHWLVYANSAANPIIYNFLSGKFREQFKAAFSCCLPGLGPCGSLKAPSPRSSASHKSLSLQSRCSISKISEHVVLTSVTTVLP
TRPML3 ag: human TRPML3 channel agonists, primary screen, cell-based, HEK293 TRPML3-YFP, Fluo-8 calcium fluorescence, 3 µM | 100% = the carbachol control signal | activation, % at 3 µM | actives 0.29% (n = 220,000) | AID 1448, 2008;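 active = activation above its plate's cutoff, the mean activation of the plate's test wells plus 3 SD, cut at about 12% in these data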;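 note: 0% = DMSO only wells and 100% = carbachol wells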
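Material: TRPML3-YFP stable HEK293 cells | Dosing: One concentration, 3 µM nominal, 0.3% DMSO | Timing: 125 s total fluorescence read per well | Technique: Fluo-8 calcium dye fluorescence, ex 470-495, em 515-575 nm | Measure: Percent activation from peak-to-basal fluorescence ratio, scaled between DMSO and carbachol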
OX1R antag-2: OX1R (HCRTR1) antagonists, primary screen, fluorescence, CHO/OX1R cells, Fluo-8 calcium, orexin A. Orexin/Hypocretin receptor type 1 (Homo sapiens), O43613. Fluo-8 calcium fluorescence. inhibition, % at 5 µM. actives 0.43% (n = 330,000);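 active = inhibition above its plate's threshold, mean inhibition of all tested compounds on the plate plus 3 SD, cut at about 37% in these data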;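 note: 0% = orexin A challenge wells and 100% = SB-334867-A antagonist wells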
Active calls of the source: *; nt = no result shown.

SMILES | CHO parental Ca | TRPN1 ag | OX1R antag-1 | TRPML3 ag | OX1R antag-2
CCC(C)NC(=O)COC(=O)c1cc([N+](=O)[O-])ccc1Sc1nc(C)cs1 (stereo not given) | -15 | -1 | 54* | 0 | -19
O=C(CCN1C(=O)c2ccc([N+](=O)[O-])cc2C1=O)Nc1nccs1 | 3 | 1 | 72* | 1 | -14
Cc1ccccc1CS(=O)(=O)c1nnc([C@H](Cc2ccccc2)NC(=O)OC(C)(C)C)o1 | 51* | -1 | 1 | 1 | 34
CSc1ccc(Cl)c(C(=O)NCCCn2ccnc2)c1 | -13 | nt | 9 | nt | -11
CCN1/C(=C/c2ccc3cc(C)cc(C)c3[n+]2CC)Sc2cc(C)ccc21 | nt | 50* | nt | 15* | nt
Cc1cc(OCC(=O)Nc2ccncc2)ccc1Br | 41* | 8 | 49 | 4 | 48*
COc1ccc(NC(=O)c2cc(-c3ccco3)on2)cc1 | 64* | -1 | 15 | 0 | 5
O=S(=O)(NCc1csc(-c2cccnc2)n1)c1ccc2c(c1)OCCO2 | -12 | 0 | 72* | 1 | -1
O=C(CCl)Nc1cc2[nH]c(=O)[nH]c2cc1Br | 13 | 0 | 8 | 1 | 3
CC1=C(C(=O)OCc2ccccc2)C(c2ccc(C)o2)C2=C(CCCC2=O)N1 (stereo not given) | -13 | 1 | 17 | 0 | -21
Cc1cc(C(=O)CSc2nc3ccccc3o2)c(C)n1C1CC1 | 6 | 1 | 33 | 0 | 41*
CCc1nnc(N/N=C/c2ccc(-c3ccc([N+](=O)[O-])cc3)o2)n1N | 6 | 1 | 40 | 1 | -3
Cc1ccc(NS(=O)(=O)c2ccc(C(=O)N3CC(C)CC(C)C3)cc2)cc1 (stereo not given) | 64* | nt | 0 | nt | 63*
O=C(NCC1CCCN1S(=O)(=O)c1cccs1)C(=O)Nc1ccccc1Cl (stereo not given) | 2 | nt | 45* | nt | 0
COCCN(Cc1ccccc1)C(=O)C1CCN(S(=O)(=O)c2ccc3c(c2)OCCO3)CC1 | -5 | nt | 2 | nt | 14
O=C(CN1CCN(S(=O)(=O)c2ccc(F)c(Cl)c2)CC1)N1CCOCC1 | 2 | nt | -1 | nt | -3
C=CCn1c(-c2csc(-c3ccc(OC)c(OC)c3)n2)n[nH]c1=S | 72* | -1 | 32 | 0 | -9
Cc1ccc(C)c(COC(=O)CCN=C2NS(=O)(=O)c3ccccc32)c1 | -16 | nt | 19 | nt | -11
O=C1C(SCCO)=C(SCCO)C(=O)c2ccccc21 | 48* | nt | 67* | nt | 47*
O=[N+]([O-])c1ccc2c(OCc3nnc(-c4ccccc4Br)o3)ncnc2c1 | -15 | 2 | 49* | 1 | -14
CCN(C(=O)c1cc2c(s1)-c1ccccc1OC2)c1cc(OC)ccc1OC | 35* | nt | 14 | nt | -8
Cc1cc(C)n2nc(Nc3ccccc3)cc2n1 | -20 | -1 | 49* | 0 | -2
CC(=O)Nc1ccc(NC(=O)c2cc([N+](=O)[O-])cc([N+](=O)[O-])c2)cc1 | -5 | nt | 57* | nt | -9
CC(=O)Nc1ccc(N=Cc2c(O)c(C(=O)Nc3ccccc3)cc3ccccc23)cc1 | 31* | 6 | 12 | 2 | 10
O=C(COC(=O)c1ccc(Cl)cc1[N+](=O)[O-])NCc1ccco1 | -15 | nt | 7 | nt | 2
SMILES | CHO parental Ca | TRPN1 ag | OX1R antag-1 | TRPML3 ag | OX1R antag-2
Cc1nnnn1/C(=C\c1ccccc1)C(=O)OCC(=O)NC1CCCCC1 | 7 | nt | 35 | nt | 1
Cc1cc(OCC(=O)Nc2ccc(S(=O)(=O)N3CCN(C)CC3)cc2)ccc1Br | 8 | nt | 25 | nt | -18
O=C(Cc1ccc([N+](=O)[O-])cc1)Nc1cccc(C(F)(F)F)c1 | 28* | 0 | 25 | 0 | -7
Cc1nc(-c2ccccc2)nn1-c1ccc([N+](=O)[O-])cc1 | -1 | nt | 13 | nt | -21
CC(C)OC(=O)CSc1nnc(CNc2ccc(Cl)cc2)n1Cc1ccccc1 | 55* | 4 | 50 | 4 | 53*
CSc1nc(O)c(C(c2ccccc2Cl)c2c(O)nc(SC)[nH]c2=O)c(=O)[nH]1 | -5 | nt | 6 | nt | -10
COc1ccccc1CNC(=O)CN(c1ccc(C)cc1)S(=O)(=O)c1c(C)noc1C | -27 | nt | 71* | nt | 5
O=C(Nc1ccc(C(F)(F)F)cc1)N1CCN(c2ccnc3cc(Cl)ccc23)CC1 | -24 | 0 | 7 | 0 | -2
CC1(c2ccc(OC(F)F)cc2)NC(=O)N(CC(=O)Nc2ccc3c(c2)OCO3)C1=O (stereo not given) | 40* | 30* | -2 | 26* | 38
O=C(CSc1ccc([N+](=O)[O-])cn1)Nc1ccc2c(c1)OCCO2 | -5 | 0 | 17 | 0 | -17
C=C(C(=O)c1ccccc1)C(c1ccccc1)C(C)C(=O)c1ccccc1 (stereo not given) | 41* | 1 | 16 | 0 | -22
O=C(O)CCN1C(=O)S/C(=C\c2cccnc2)C1=O | 2 | 0 | 60 | 0 | -9
COc1cccc(CCNC(=O)c2cc(COc3c(F)cccc3F)on2)c1 | 1 | nt | 11 | nt | -22
CCCCNC(=O)COC(=O)c1c2c(nc3ccccc13)/C(=C/c1cccs1)CC2 | -3 | -2 | 28 | 0 | -1
Cn1c(SCc2cccc(Br)c2)nnc1-c1ccncc1 | 4 | nt | -1 | nt | -6
CCOC(=O)c1c(C)[nH]c(C(=O)C(C)OC(=O)c2cccc(OCc3c(C)noc3C)c2)c1C (stereo not given) | 49* | 1 | 31 | 1 | 0
O=C1C=C(c2ccc3c(c2)OCO3)C[C@@H](c2ccc(Cl)cc2)C1 | -2 | nt | 8 | nt | 1
CCN(CC(=O)Nc1c(F)cccc1F)C(=O)c1cccc(-n2cccc2)c1 | -9 | nt | 10 | nt | -25
CSc1ccc(S(=O)(=O)NCC(=O)OCC(=O)N(C)Cc2ccccc2)cc1[N+](=O)[O-] | -9 | nt | 51* | nt | -22
Nc1ncncc1-c1ccc([N+](=O)[O-])cc1 | -2 | 0 | 63* | 1 | 0
COc1ccc(C(=O)/C=C/c2cn(CC(O)CN3CCOCC3)c3ccccc23)cc1 (stereo not given) | 2 | 2 | 16 | 1 | -12
CN(C)S(=O)(=O)c1cccc(NC(=O)CSc2ncnc3ccccc23)c1 | 29* | 13 | 24 | 4 | 2
